Drawing on ChEMBL document CHEMBL1914435, “Synthesis and evaluation of novel macrocyclic antifungal peptides” (2011), this text covers MIC and Activity for 17 molecules.

Usually MIC stands for the lowest concentration found to suppress growth. A high value points to weaker potency.

In experiment [1] the test system is Candida albicans. Kind of experiment: Antifungal activity against Candida albicans CBS 9975 after 24 hrs by broth microdilution method. The class given is functional. To be noted: for MIC: CBS 9975, 24 h. In short, it runs like this: (§1)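 Broth microdilution in YPD (1% yeast extract, 2% peptone, 1% dextrose). Compounds dissolved in water or 10% DMSO at 1 mg/mL, diluted fivefold in YPD, then serially twofold. CBS yeast isolates were grown on YPD agar for 24 h at 30 °C, then in YPD broth with shaking for 24 h. Inoculum was ~1.5 × 10³ cells/ml. Incubation at 30 °C. MIC read visually at 24 h as the lowest concentration giving full growth inhibition.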
(Dilution methods test growth across graded concentrations, often in twofold steps.)

Experiment [2] deals with Candida albicans. Kind of experiment: Antifungal activity against Candida albicans after 24 hrs by broth microdilution method. The class given is functional, organism-based. In short, it runs like this:
as §1

The test system of the next experiment is Candida dubliniensis. As to the kind of experiment: Antifungal activity against Candida dubliniensis after 24 hrs by broth microdilution method. Type of experiment: functional, organism-based. In short, it runs like this:
as §1

A further experiment deals with Nakaseomyces glabratus. As to the kind of experiment: Antifungal activity against Candida glabrata after 24 hrs by broth microdilution method. The class given is functional, organism-based. Summed up: as §1
Another experiment concerns Candida tropicalis. As to the kind of experiment: Antifungal activity against Candida tropicalis after 24 hrs by broth microdilution method. The class given is functional, organism-based. In short, it runs like this: as §1
The next experiment has as its system Candida parapsilosis. As to the kind of experiment: Antifungal activity against Candida parapsilosis after 24 hrs by broth microdilution method. Type of experiment: functional, organism-based. In short, it runs like this: as §1
In the next experiment the test system is Pichia kudriavzevii. As to the kind of experiment: Antifungal activity against Candida krusei after 24 hrs by broth microdilution method. The class given is functional, organism-based. In short, it runs like this: as §1
The subject of experiment [3] is Candida albicans. Kind of experiment: Antifungal activity against Candida albicans CBS 9975 assessed as enlarged round cells with distorted cytoplasm after 24 hrs by broth microdilution method. Type of experiment: functional, organism-based.
The test system of experiment [4] is Candida albicans. Kind of experiment: Antifungal activity against Candida albicans CBS 9975 assessed as enlarged round cells with large vacuoles after 24 hrs by broth microdilution method. The class given is functional, organism-based.
Experiment [5] deals with Candida albicans. Kind of experiment: Antifungal activity against Candida albicans CBS 9975 assessed as agglutinated enlarged round cells after 24 hrs by broth microdilution method. The class given is functional, organism-based.
Experiment [6] deals with Candida albicans. Kind of experiment: Antifungal activity against Candida albicans CBS 9975 assessed as reduction in budding cells after 24 hrs by broth microdilution method. The class given is functional, organism-based.

≈ marks a conversion by molar mass, not a printed value. Calls of active or inactive are those of the source. The rule behind the calls is not given here. Starred links: 1 amine or outer side, 2 acyl side, 3 side chain; linkers in the order of their positions; H or OH if unused. Positions of bridges follow the written chain, without caps; N, C: chain ends. Non-standard residues stand in square brackets, D forms with d. Residues, ends and D or L forms follow the SMILES beside them. *: point of attachment. pTerphenylCO(4''-OnC5H11) = CCCCCOc1ccc(-c2ccc(-c3ccc(C(=O)*)cc3)cc2)cc1; hTyr = N[C@@H](CCc1ccc(O)cc1)C(=O)O; Ethylenediamine = C(CN[*:2])N[*:1]; Palmitoyl = CCCCCCCCCCCCCCCC(=O)*; Hyp = O=C(O)[C@@H]1C[C@@H](O)CN1; AllylGly = C=CC[C@H](N)C(=O)O; Orn = NCCC[C@H](N)C(=O)O; NHNH2 = NN*

The molecule `CCCCCOc1ccc(-c2ccc(-c3ccc(C(=O)N[C@H]4CCCNC(=O)[C@@H]5C[C@@H](O)CN5C(=O)[C@H]([C@@H](C)O)NC(=O)[C@H](CCc5ccc(O)cc5)NC(=O)[C@@H]5C[C@@H](O)CN5C(=O)[C@H]([C@@H](C)O)NC4=O)cc3)cc2)cc1` ({pTerphenylCO(4''-OnC5H11)}-[Orn]T[Hyp][hTyr]T[Hyp]; lactam 1-C) showed an MIC against Candida albicans [1] of 0.47 mg/L (≈ 0.442 µM). The result with Candida albicans [2], in the experiment with Candida dubliniensis, in the experiment on Nakaseomyces glabratus, in the experiment on Candida tropicalis, with Candida parapsilosis and with Pichia kudriavzevii was Active.

Take `CCCCCCCCCCCCCCCC(=O)N[C@H]1CCCC[C@@H](C(N)=O)NC(=O)[C@@H]2C[C@@H](O)CN2C(=O)[C@H](CCCN)NC(=O)[C@H](CCc2ccc(O)cc2)NC(=O)[C@@H]2C[C@@H](O)CN2C(=O)[C@H]([C@@H](C)O)NC1=O`: the minimal inhibitory concentration (MIC) against Candida albicans [1] is > 100 mg/L.

With `CCCCCOc1ccc(-c2ccc(-c3ccc(C(=O)N[C@H]4C/C=C\C[C@@H](C(=O)NN)NC(=O)[C@@H]5C[C@@H](O)CN5C(=O)[C@H](CCCN)NC(=O)[C@H](CCc5ccc(O)cc5)NC(=O)[C@@H]5C[C@@H](O)CN5C(=O)[C@H]([C@@H](C)O)NC4=O)cc3)cc2)cc1` ({pTerphenylCO(4''-OnC5H11)}-[AllylGly]T[Hyp][hTyr][Orn][Hyp][AllylGly]-NHNH2; staple (Z) 1-7), in the experiment with Candida albicans [1], the Activity result is “Dose-dependent effect” and the MIC was > 100 mg/L.

As for `CCCCCCCCCCCCCCCC(=O)N[C@H]1C/C=C\C[C@@H](C(=O)O)NC(=O)[C@@H]2C[C@@H](O)CN2C(=O)[C@H](CCCN)NC(=O)[C@H](CCc2ccc(O)cc2)NC(=O)[C@@H]2C[C@@H](O)CN2C(=O)[C@H]([C@@H](C)O)NC1=O` (Palmitoyl-[AllylGly]T[Hyp][hTyr][Orn][Hyp][AllylGly]-OH; staple (Z) 1-7), the minimum inhibitory concentration (MIC) against Candida albicans [1] was > 100 mg/L.

Turning to `CCCCCOc1ccc(-c2ccc(-c3ccc(C(=O)N[C@H]4CCCC[C@@H](C(=O)O)NC(=O)[C@@H]5C[C@@H](O)CN5C(=O)[C@H](CCCN)NC(=O)[C@H](CCc5ccc(O)cc5)NC(=O)[C@@H]5C[C@@H](O)CN5C(=O)[C@H]([C@@H](C)O)NC4=O)cc3)cc2)cc1`, the MIC against Candida albicans [1] was > 100 mg/L.

Molecule `CCCCCCCCCCCCCCCC(=O)N[C@H]1CCCNC(=O)[C@@H]2C[C@@H](O)CN2C(=O)[C@H]([C@@H](C)O)NC(=O)[C@H](CCc2ccc(O)cc2)NC(=O)[C@@H]2C[C@@H](O)CN2C(=O)[C@H]([C@@H](C)O)NC1=O` (Palmitoyl-[Orn]T[Hyp][hTyr]T[Hyp]; lactam 1-C) displayed an MIC against Candida albicans [1] of 25 mg/L (≈ 26.1 µM). Moreover, the result in the experiment on Candida albicans [2], in the experiment with Candida dubliniensis, in the experiment with Nakaseomyces glabratus, in the experiment on Candida tropicalis, with Candida parapsilosis and in the experiment with Pichia kudriavzevii was Active.

As to `CCCCCCCCCCCCCCCC(=O)N[C@H]1C/C=C\C[C@@H](C(N)=O)NC(=O)[C@@H]2C[C@@H](O)CN2C(=O)[C@H](CCCN)NC(=O)[C@H](CCc2ccc(O)cc2)NC(=O)[C@@H]2C[C@@H](O)CN2C(=O)[C@H]([C@@H](C)O)NC1=O` (Palmitoyl-[AllylGly]T[Hyp][hTyr][Orn][Hyp][AllylGly]-NH2; staple (Z) 1-7), in the experiment on Candida albicans [1], the MIC is > 100 mg/L.

For `CC[C@H](C)C[C@H](C)CCCCCCCCC(=O)N[C@H]1C[C@@H](O)[C@@H](NCCN)NC(=O)[C@@H]2[C@@H](O)CCN2C(=O)[C@H]([C@H](O)CCN)NC(=O)[C@H]([C@H](O)[C@@H](O)c2ccc(O)cc2)NC(=O)[C@@H]2C[C@@H](O)CN2C(=O)[C@H]([C@@H](C)O)NC1=O` [CASPOFUNGIN], in the experiment with Candida albicans [1], it took 0.025 mg/L (≈ 0.0229 µM) to inhibit growth (MIC).

As to `CCCCCOc1ccc(-c2ccc(-c3ccc(C(=O)N[C@H]4C/C=C\C[C@@H](C(=O)O)NC(=O)[C@@H]5C[C@@H](O)CN5C(=O)[C@H](CCCN)NC(=O)[C@H](CCc5ccc(O)cc5)NC(=O)[C@@H]5C[C@@H](O)CN5C(=O)[C@H]([C@@H](C)O)NC4=O)cc3)cc2)cc1` ({pTerphenylCO(4''-OnC5H11)}-[AllylGly]T[Hyp][hTyr][Orn][Hyp][AllylGly]-OH; staple (Z) 1-7), the outcome with Candida albicans [3], with Candida albicans [4], in the experiment on Candida albicans [5] and in the experiment with Candida albicans [6] was Active. The Activity result in the experiment with Candida albicans [1] was “Dose-dependent effect”. In the experiment with Candida albicans [1], the minimal inhibitory concentration (MIC) is > 100 mg/L.

As to `CCCCCOc1ccc(-c2ccc(-c3ccc(C(=O)N[C@H]4CCCCNC(=O)[C@@H]5C[C@@H](O)CN5C(=O)[C@H](CCCN)NC(=O)[C@H](CCc5ccc(O)cc5)NC(=O)[C@@H]5C[C@@H](O)CN5C(=O)[C@H]([C@@H](C)O)NC4=O)cc3)cc2)cc1` ({pTerphenylCO(4''-OnC5H11)}-KT[Hyp][hTyr][Orn][Hyp]; lactam 1-C), in the experiment on Candida albicans [1], the minimum inhibitory concentration (MIC) was > 100 mg/L. Further, the outcome with Candida albicans [2], in the experiment on Candida dubliniensis, in the experiment with Nakaseomyces glabratus, with Candida tropicalis, with Candida parapsilosis and in the experiment with Pichia kudriavzevii was Active.

Turning to `CCCCCCCCCCCCCCCC(=O)N[C@H]1CCCC[C@@H](C(=O)O)NC(=O)[C@@H]2C[C@@H](O)CN2C(=O)[C@H](CCCN)NC(=O)[C@H](CCc2ccc(O)cc2)NC(=O)[C@@H]2C[C@@H](O)CN2C(=O)[C@H]([C@@H](C)O)NC1=O`, the MIC against Candida albicans [1] was > 100 mg/L.

For `CCCCCCCCCCCCCCCC(=O)N[C@H]1CCCNC(=O)[C@@H]2C[C@@H](O)CN2C(=O)[C@H](CCCN)NC(=O)[C@H](CCc2ccc(O)cc2)NC(=O)[C@@H]2C[C@@H](O)CN2C(=O)[C@H]([C@@H](C)O)NC1=O` (Palmitoyl-[Orn]T[Hyp][hTyr][Orn][Hyp]; lactam 1-C), the minimal inhibitory concentration (MIC) against Candida albicans [1] was 4.38 mg/L (≈ 4.51 µM). Also, the outcome in the experiment on Candida albicans [2], in the experiment on Candida dubliniensis, with Nakaseomyces glabratus, in the experiment on Candida tropicalis, with Candida parapsilosis and in the experiment with Pichia kudriavzevii was Active.

As to `CCCCCOc1ccc(-c2ccc(-c3ccc(C(=O)N[C@H]4C/C=C\C[C@@H](C(=O)NCCN)NC(=O)[C@@H]5C[C@@H](O)CN5C(=O)[C@H](CCCN)NC(=O)[C@H](CCc5ccc(O)cc5)NC(=O)[C@@H]5C[C@@H](O)CN5C(=O)[C@H]([C@@H](C)O)NC4=O)cc3)cc2)cc1` ({pTerphenylCO(4''-OnC5H11)}-[AllylGly]T[Hyp][hTyr][Orn][Hyp][AllylGly]-Ethylenediamine; staple (Z) 1-7), in the experiment with Candida albicans [1], the Activity result is “Dose-dependent effect” and the minimal inhibitory concentration (MIC) is > 100 mg/L.

Turning to `CCCCCOc1ccc(-c2ccc(-c3ccc(C(=O)N[C@H]4C/C=C\C[C@@H](CO)NC(=O)[C@@H]5C[C@@H](O)CN5C(=O)[C@H](CCCN)NC(=O)[C@H](CCc5ccc(O)cc5)NC(=O)[C@@H]5C[C@@H](O)CN5C(=O)[C@H]([C@@H](C)O)NC4=O)cc3)cc2)cc1`, in the experiment with Candida albicans [1], the Activity result was “Dose-dependent effect” and the MIC was > 100 mg/L.

Turning to `CCCCCOc1ccc(-c2ccc(-c3ccc(C(=O)N[C@H]4CCCNC(=O)[C@@H]5C[C@@H](O)CN5C(=O)[C@H](CCCN)NC(=O)[C@H](CCc5ccc(O)cc5)NC(=O)[C@@H]5C[C@@H](O)CN5C(=O)[C@H]([C@@H](C)O)NC4=O)cc3)cc2)cc1` ({pTerphenylCO(4''-OnC5H11)}-[Orn]T[Hyp][hTyr][Orn][Hyp]; lactam 1-C), the minimum inhibitory concentration (MIC) in the experiment with Candida albicans [1] was 0.14 mg/L (≈ 0.13 µM). Besides, the result with Candida albicans [2], in the experiment with Candida dubliniensis, in the experiment on Nakaseomyces glabratus, in the experiment on Candida tropicalis, in the experiment on Candida parapsilosis and with Pichia kudriavzevii was Active.

For `CCCCCOc1ccc(-c2ccc(-c3ccc(C(=O)N[C@H]4C/C=C\C[C@@H](C(=O)OC)NC(=O)[C@@H]5C[C@@H](O)CN5C(=O)[C@H](CCCN)NC(=O)[C@H](CCc5ccc(O)cc5)NC(=O)[C@@H]5C[C@@H](O)CN5C(=O)[C@H]([C@@H](C)O)NC4=O)cc3)cc2)cc1` ({pTerphenylCO(4''-OnC5H11)}-[AllylGly]T[Hyp][hTyr][Orn][Hyp][AllylGly]-OMe; staple (Z) 1-7), the MIC in the experiment on Candida albicans [1] was > 100 mg/L.

As to `CCCCCCCCCCCCCCCC(=O)N[C@H]1CSSC[C@@H](C(N)=O)NC(=O)[C@@H]2C[C@@H](O)CN2C(=O)[C@H](CCCN)NC(=O)[C@H](CCc2ccc(O)cc2)NC(=O)[C@@H]2C[C@@H](O)CN2C(=O)[C@H]([C@@H](C)O)NC1=O` (Palmitoyl-CT[Hyp][hTyr][Orn][Hyp]C-NH2; disulfide 1-7), the minimum inhibitory concentration (MIC) against Candida albicans [1] was > 100 mg/L.
